Reference: ChEMBL document CHEMBL3868630, “Synthesis, anti-proliferative activity, SAR study, and preliminary in vivo toxicity study of substituted N,N'-bis(arylmethyl)benzimidazolium salts against a panel of non-small cell lung cancer cell lines” (Bioorg Med Chem, 2017)

Key:
Mus musculus [1] = assay: Toxicity in C57BL/6 mouse assessed as increase in body mass at 20 mg/kg, ip measured after 16 days; assay type: organism-based; details: in vivo, 384 h
How it was run: (§1)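 Male C57BL/6 mice, eight weeks old, housed three per cage on a 12 h light/dark cycle with food and water ad libitum, acclimated 5 days. Single IP injection on day 0 of 100 µL of a 4 mg/mL solution (0.4 mg, ~20 mg/kg assuming 20 g mice) in 20% 2-HPβCD sterile PBS. Vehicle controls were injected on days 0, 7, 14, 21 and 25. Mice were monitored and weighed daily.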

[2] = Cytotoxicity against human NCI-H226 cells assessed as cell growth at 10 uM after 48 hrs by SRB assay relative to control; assay type: functional; details: NCI-H226, 48 h, read-out: Activity
[3] = Growth inhibition of human HOP92 cells after 48 hrs by SRB assay; assay type: functional; details: HOP-92, 48 h
[4] = Cytotoxicity against human EKVX cells assessed as cell growth at 10 uM after 48 hrs by SRB assay relative to control; assay type: functional; details: read-out: Activity
[5] = Cytotoxicity against human HOP62 cells assessed as cell growth at 10 uM after 48 hrs by SRB assay relative to control; assay type: functional; details: HOP-62, 48 h, read-out: Activity
[6] = Growth inhibition of human A549 cells after 48 hrs by SRB assay; assay type: functional; details: A549, 48 h
[7] = Cytotoxicity against human HOP92 cells assessed as cell growth at 10 uM after 48 hrs by SRB assay relative to control; assay type: functional; details: HOP-92, 48 h, read-out: Activity
[8] = Growth inhibition of human HOP62 cells after 48 hrs by SRB assay; assay type: functional; details: HOP-62, 48 h
[9] = Cytotoxicity against human A549 cells assessed as cell growth at 10 uM after 48 hrs by SRB assay relative to control; assay type: functional; details: A549, 48 h, read-out: Activity
[10] = Growth inhibition of human NCI-H226 cells after 48 hrs by SRB assay; assay type: functional; details: NCI-H226, 48 h
[11] = Cytotoxicity against human A549 cells assessed as decrease in cell viability after 72 hrs by MTT assay; assay type: functional, cell-based; details: A549, 72 h
How it was run: (§2)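 Cells kept in RPMI 1640 with 10% FBS at 37 °C, 5% CO2, passaged every 2-3 days; seeded at 5,000-7,000 cells/well and left 24 h. Compounds dissolved in 1% DMSO, diluted in fresh medium to 1, 4, 16 and 32 µM, added in sextuplicate; 72 h exposure. MTT added for 3-4 h, medium removed, DMSO added for 15 min at 37 °C, OD read at 540 nm.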

[12] = Aqueous solubility of the compound; assay type: physicochemical
[13] = Growth inhibition of human NCI-H522 cells after 48 hrs by SRB assay; assay type: functional; details: NCI-H522, 48 h
Mus musculus [14] = assay: Toxicity in C57BL/6 mouse assessed as weight loss at 20 mg/kg, ip measured on day 2; assay type: organism-based; details: in vivo
How it was run: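 Male C57BL/6 mice, 8 weeks old, 3 per cage, 12 h light/dark, food and water ad libitum, acclimated 5 days. Single IP dose on day 0 of 100 µL of 4 mg/mL in 20% 2-HPβCD in sterile PBS (~20 mg/kg assuming 20 g mice). Vehicle controls got 100 µL 20% 2-HPβCD/PBS IP on days 0, 7, 14, 21, 25. Weighed and monitored daily.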

[15] = Cytotoxicity against human NCI-H522 cells assessed as cell growth at 10 uM after 48 hrs by SRB assay relative to control; assay type: functional; details: NCI-H522, 48 h, read-out: Activity
[16] = Growth inhibition of human NCI-H460 cells after 48 hrs by SRB assay; assay type: functional; details: NCI-H460, 48 h
[17] = Cytotoxicity against human NCI-H460 cells assessed as cell growth at 10 uM after 48 hrs by SRB assay relative to control; assay type: functional; details: NCI-H460, 48 h, read-out: Activity
[18] = Growth inhibition of human EKVX cells after 48 hrs by SRB assay; assay type: functional
[19] = Toxicity in C57BL/6 mouse assessed as mouse survival rate at 20 mg/kg, ip measured after 16 days; assay type: organism-based; details: in vivo; how it was run: as §1
[20] = Cytotoxicity against human NCI-H23 cells assessed as cell growth at 10 uM after 48 hrs by SRB assay relative to control; assay type: functional; details: NCI-H23, 48 h, read-out: Activity
[21] = Cytotoxicity against human NCI-H1975 cells assessed as decrease in cell viability after 72 hrs by MTT assay; assay type: functional, cell-based; details: NCI-H1975, 72 h; how it was run: as §2
[22] = Cytotoxicity against human NCI-H460 cells assessed as decrease in cell viability after 72 hrs by MTT assay; assay type: functional, cell-based; details: NCI-H460, 72 h; how it was run: as §2
[23] = Growth inhibition of human NCI-H23 cells after 48 hrs by SRB assay; assay type: functional; details: NCI-H23, 48 h
[24] = Cytotoxicity against human NCI-H322M cells assessed as cell growth at 10 uM after 48 hrs by SRB assay relative to control; assay type: functional; details: read-out: Activity
[25] = Growth inhibition of human NCI-H322M cells after 48 hrs by SRB assay; assay type: functional
[26] = Cytotoxicity against human HCC827 cells assessed as decrease in cell viability after 72 hrs by MTT assay; assay type: functional, cell-based; details: HCC827, 72 h; how it was run: as §2
[27] = read-out: LC50 (the source's name)

COCCOCCOCc1n(Cc2ccc3ccccc3n2)c2ccccc2[n+]1Cc1ccc2ccccc2c1.[Br-]
Activity (Mus musculus [1]): 6%
growth at 10 µM [2]: 28.1%
GI50 [3]: 0.207 µM
LC50 [3]: 5.22 µM
TGI [3]: 0.718 µM
growth at 10 µM [4]: 31%
growth at 10 µM [5]: 11.7%
GI50 [6]: 0.748 µM
LC50 [6]: 37.1 µM
TGI [6]: 10.6 µM
growth at 10 µM [7]: -18.2%
GI50 [8]: 0.468 µM
TGI [8]: 2.52 µM
CC50 [8, 27]: 9.53 µM
growth at 10 µM [9]: 22.5%
GI50 [10]: 0.874 µM
LC50 [10]: 45.2 µM
TGI [10]: 4.83 µM
IC50 [11]: 3 µM
solubility [12]: 1900 µg/mL
GI50 [13]: 0.248 µM
TGI [13]: 0.936 µM
CC50 [13, 27]: 4.59 µM
Activity (Mus musculus [14]): Toxic
growth at 10 µM [15]: 0.79%
GI50 [16]: 0.424 µM
LC50 [16]: 5.7 µM
TGI [16]: 1.56 µM
growth at 10 µM [17]: 7.94%
GI50 [18]: 1.27 µM
LC50 [18]: 50.9 µM
TGI [18]: 10.8 µM
survival at 384 h [19]: 33%
growth at 10 µM [20]: 1.03%
IC50 [21]: < 1 µM
IC50 [22]: 3 µM
GI50 [23]: 0.386 µM
LC50 [23]: 53.5 µM
TGI [23]: 10.3 µM
growth at 10 µM [24]: 26.8%
GI50 [25]: 1.08 µM
TGI [25]: 7.09 µM
CC50 [25, 27]: 28.6 µM
IC50 [26]: 6 µM
